Data from ChEMBL document CHEMBL1135862, “Bioactive 4-substituted-6-methyl-2-pyrones with promising cytotoxicity against A2780 and K562 cell lines” (Bioorg Med Chem Lett, 2002).

Experiments:
Bacillus subtilis [1] = assay: Antimicrobial activity against Bacillus subtilis after 96 hr incubation; format: functional; set-up: concentration or dose not given beside the values
Outline: (§1)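 Agar diffusion on cellulose disks loaded with 200 µg compound each. Bacteria read after 96 h, yeasts after 48 h. Activity is recorded as the radius in mm, or percent, of the inhibition zone. Squalestatin S1 (200 µg/disk) served as control in the yeast assay.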

Candida albicans [2] = assay: Anti fungal activity against Candida albicans after 48 hr incubation; format: functional; set-up: concentration or dose not given beside the values; outline: as §1
Candida albicans [3] = assay: Antimicrobial activity against Candida albicans after 48 hr incubation; format: functional; outline: as §1
Escherichia coli [4] = assay: Antimicrobial activity against Escherichia coli after 96h incubation; format: functional; outline: as §1
Escherichia coli [5] = assay: Antimicrobial activity against the Escherichia coli after 96 hr incubation; format: functional; set-up: concentration or dose not given beside the values; outline: as §1
[6] = test system: Schizosaccharomyces pombe; assay: (§2) Antimicrobial activity against Schizosaccharomyces pombe after 48 hr incubation; format: functional; set-up: concentration or dose not given beside the values; outline: as §1
[7] = test system: Schizosaccharomyces pombe; assay: as §2; format: functional; outline: as §1
Saccharomyces cerevisiae = assay: Antimicrobial activity against Saccharomyces cerevisiae after 48 hr incubation; format: functional; outline: as §1
Staphylococcus aureus [8] = assay: Antimicrobial activity against Staphylococcus aureus after 96h incubation; format: functional; outline: as §1
Bacillus subtilis [9] = assay: Antimicrobial activity against Bacillus subtilis after 96h incubation; format: functional; outline: as §1
A2780 = assay: Inhibitory concentration in vitro for cytotoxic activity against A 2780 human ovarian carcinoma cells; format: functional, cell-based
Outline: (§3)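 MTT assay in 96-well plates, seeding 400–1000 cells/well. Cells recover 24 h, then drug in medium is added, three wells per dose. Incubate 5 days at 37 °C in 5% CO₂. Add MTT (3 mg/mL) for 3 h, dissolve formazan in DMSO, read at 540 nm minus 620 nm. Percent growth inhibition per dose comes from duplicate experiments, reported as mean and SD; IC50 is derived from these.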

K562 = assay: Inhibitory concentration in vitro for cytotoxic activity against K 562 human chronic myelogenous leukemia cells; format: functional, cell-based; outline: as §3
Staphylococcus aureus [10] = assay: The compound was evaluated for anti microbial activity against Staphylococcus aureus after 96 hr incubation; format: functional; set-up: concentration or dose not given beside the values; outline: as §1

| Structure (SMILES) | Inhibition (Bacillus subtilis [1]) [%] | Inhibition (Candida albicans [2]) [%] | Inhibition (Candida albicans [3]) [mm] | Inhibition (Escherichia coli [4]) [mm] | Inhibition (Escherichia coli [5]) [%] | Inhibition [6] [%] | Inhibition [7] [mm] | Inhibition (Saccharomyces cerevisiae) [mm] | Inhibition (Staphylococcus aureus [8]) [mm] | Inhibition (Bacillus subtilis [9]) [mm] | IC50 (A2780) [µM] | IC50 (K562) [µM] | Inhibition (Staphylococcus aureus [10]) [%] |
| --- | --- | --- | --- | --- | --- | --- | --- | --- | --- | --- | --- | --- | --- |
| CCCC/C=C/c1cc(C)oc(=O)c1 | 20.5 | 27.3 | 24 | 18 | 20.5 | 45.5 | 40 | 0 | 0 | 18 |  |  |  |
| CCCCc1cc(C)oc(=O)c1 | 22.7 |  | 0 | 22 | 25 |  | 0 | 0 | 0 | 20 | > 50 | > 50 |  |
| CCCCCc1cc(C)oc(=O)c1 | 26.1 |  | 0 | 22 | 25 | 25 | 22 | 0 | 0 | 23 | > 50 | > 50 |  |
| Cc1cc(CCc2ccccc2)cc(=O)o1 | 20.5 |  | 0 | 20 | 22.7 | 11.4 | 10 | 0 | 0 | 18 | > 50 | > 50 |  |
| CCCCCC#Cc1cc(C)oc(=O)c1 | 21.6 | 25 | 22 | 19 | 21.6 | 56.8 | 50 | 0 | 21 | 19 | 2.9 | 11.1 | 23.9 |
| CCCCCCc1cc(C)oc(=O)c1 | 23.9 | 12.5 | 11 | 25 | 28.4 | 29.5 | 26 | 0 | 0 | 21 | > 50 | > 50 |  |
| COc1ccc(-c2cc(C)oc(=O)c2)cc1 | 19.3 |  | 0 | 20 | 22.7 | 22.7 | 20 | 0 | 0 | 17 | > 50 | > 50 |  |
| Cc1cc(/C=C/c2ccccc2)cc(=O)o1 | 20.5 |  | 0 | 17 | 19.3 | 20.5 | 18 | 0 | 0 | 18 | > 50 | > 50 |  |
| CCCCCCCCc1cc(C)oc(=O)c1 | 21.6 | 22.7 | 20 | 22 | 25 | 34.1 | 30 | 0 | 18 | 19 |  |  | 20.5 |
| Cc1cc(-c2ccc(Cl)cc2)cc(=O)o1 | 20.5 |  | 0 | 20 | 22.7 |  | 0 | 0 | 20 | 18 | > 50 | > 50 | 22.7 |
| Cc1cc(C#Cc2ccc([N+](=O)[O-])cc2)cc(=O)o1 | 6.8 |  | 0 | 0 |  | 10.2 | 9 | 0 | 0 | 6 |  |  |  |
| CCCCCCC#Cc1cc(C)oc(=O)c1 | 19.3 |  | 0 | 17 | 19.3 | 54.5 | 48 | 0 | 18 | 17 | 3.4 | 20.3 | 20.5 |
| CCOCCc1cc(C)oc(=O)c1 |  |  |  |  |  |  | 0 |  |  |  | > 50 | > 50 |  |
| Cc1cc(C#Cc2ccccc2)cc(=O)o1 | 21.6 |  | 0 | 20 | 22.7 | 42 | 37 | 0 | 0 | 19 | 1.8 | 4 |  |
| CC(=O)Nc1ccc(C#Cc2cc(C)oc(=O)c2)cc1 | 6.8 |  | 0 | 0 |  |  | 0 | 0 | 16 | 6 |  |  | 18.2 |
| Cc1cc(-c2ccccc2)cc(=O)o1 | 20.5 |  | 0 | 20 | 22.7 |  | 0 | 0 | 18 | 18 | > 50 | > 50 | 20.5 |
| CCCCC#Cc1cc(C)oc(=O)c1 | 19.3 | 22.7 | 20 | 20 | 22.7 | 51.1 | 45 | 0 | 0 | 17 | 7 | 15.5 |  |
| CCC/C=C/c1cc(C)oc(=O)c1 | 18.2 | 18.2 | 16 | 19 | 21.6 | 31.8 | 28 | 0 | 20 | 16 |  |  | 22.7 |
| Cc1cc(-c2ccc(C=O)cc2)cc(=O)o1 | 20.5 |  | 0 | 15 | 17 | 15.9 | 14 | 0 | 18 | 18 | 19.2 | 26 | 20.5 |
| Cc1ccc(-c2cc(C)oc(=O)c2)cc1 | 21.6 |  | 0 | 18 | 20.4 |  | 0 | 0 | 0 | 19 | > 50 | > 50 |  |
